Measured values from ChEMBL document CHEMBL1156597, “Structure-activity relationship of kahalalide F synthetic analogues” (J Med Chem, 2008).

Experiments:
[1] = Cytotoxicity against human IGROV-ET cells after 48 hrs by SRB assay; format: functional; conditions: for CC50: read-out: LC50 (the source's name)
In short: (§1)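 Cells grown in RPMI 1640 with 10% FBS and penicillin/streptomycin at 37 °C and 5% CO₂, trypsinized, then seeded at 5 × 10³/well. After 18 h drug-free attachment, samples in DMSO/EtOH/PBS (0.5:0.5:99) were added for 48 h continuous exposure. Cells were fixed with cold TCA (1 h, 4 °C) and stained with SRB (10 min). Tris-solubilized stain read at 490 nm. Triplicate wells, mean ± SD; GI₅₀ derived.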

[2] = tested on: PANC-1; test: Cytotoxicity against human PANC1 cells after 48 hrs by SRB assay; format: functional; conditions: PANC-1, 48 h; for CC50: read-out: LC50 (the source's name); in short: as §1
[3] = tested on: A549; test: Cytotoxicity against human A549 cells after 48 hrs by SRB assay; format: functional, cell-based; conditions: Homo sapiens, A549, 48 h; in short: as §1
[4] = Cytotoxicity against human IGROV cells after 48 hrs by SRB assay; format: functional; conditions: for CC50: read-out: LC50 (the source's name); in short: as §1
[5] = tested on: DU-145; test: Cytotoxicity against human DU145 cells after 48 hrs by SRB assay; format: functional, cell-based; conditions: Homo sapiens, DU-145, 48 h; for CC50: read-out: LC50 (the source's name); in short: as §1
[6] = tested on: LoVo; test: Cytotoxicity against human doxorubicin resistant LoVo cells after 48 hrs by SRB assay; format: functional; conditions: for CC50: read-out: LC50 (the source's name); in short: as §1
[7] = tested on: HT-29; test: Cytotoxicity against human HT29 cells after 48 hrs by SRB assay; format: functional, cell-based; conditions: Homo sapiens, HT-29, 48 h; for CC50: read-out: LC50 (the source's name); in short: as §1
[8] = tested on: LNCaP; test: Cytotoxicity against human LNcaP cells after 48 hrs by SRB assay; format: functional; conditions: for CC50: read-out: LC50 (the source's name); in short: as §1
[9] = tested on: LoVo; test: Cytotoxicity against human LoVo cells after 48 hrs by SRB assay; format: functional; conditions: for CC50: read-out: LC50 (the source's name)
[10] = tested on: SK-MEL-28; test: Cytotoxicity against human SK-MEL-28 cells after 48 hrs by SRB assay; format: functional, cell-based; conditions: Homo sapiens, SK-MEL-28, 48 h; for CC50: read-out: LC50 (the source's name); in short: as §1
[11] = Cytotoxicity against human HeLa-APL cells after 48 hrs by SRB assay; format: functional; in short: as §1
[12] = tested on: K562; test: Cytotoxicity against human K562 cells after 48 hrs by SRB assay; format: functional; conditions: K562, 48 h; for CC50: read-out: LC50 (the source's name); in short: as §1
[13] = tested on: HeLa; test: Cytotoxicity against human HeLa cells after 48 hrs by SRB assay; format: functional; conditions: for CC50: read-out: LC50 (the source's name); in short: as §1
[14] = tested on: SK-BR-3; test: Cytotoxicity against human SKBR3 cells after 48 hrs by SRB assay; format: functional; conditions: SK-BR-3, 48 h; for GI50: read-out: GI50; for CC50: read-out: LC50 (the source's name); in short: as §1

Row | SMILES | GI50 ([1]; read-out: GI50) [µM] | CC50 [1] [µM] | CC50 [2] [µM] | LC50 [3] [µM] | GI50 ([3]; read-out: GI50) [µM] | GI50 [4] [µM] | GI50 ([4]; read-out: GI50) [µM] | CC50 [4] [µM] | CC50 [5] [µM] | CC50 [6] [µM] | CC50 [7] [µM] | GI50 [8] [µM] | TGI [8] [µM] | CC50 [8] [µM] | CC50 [9] [µM] | CC50 [10] [µM] | LC50 (concentration giving 50% net cell kill) [11] [µM] | CC50 [12] [µM] | CC50 [13] [µM] | CC50 [14] [µM] | other results
1 | C/C=C1\NC(=O)[C@H](Cc2ccccc2)NC(=O)[C@@H](CCC2CCCCC2)NC(=O)[C@@H](CCC2CCCCC2)NC(=O)[C@H](NC(=O)[C@@H](CCC2CCCCC2)NC(=O)[C@H](CCCN)NC(=O)[C@H]2CCCN2C(=O)[C@H](NC(=O)[C@@H](NC(=O)[C@@H](NC(=O)[C@H](NC(=O)CCCC(C)C)C(C)C)[C@@H](C)O)C(C)C)C(C)C)[C@H](C)OC(=O)[C@H](C(C)C)NC1=O | 0.255 | 0.055 | 1.45 | 0.222 | 0.161 | 0.139 | 0.214 | 0.161 | 0.104 | 0.0274 | 0.32 | 0.304 | 0.415 | 0.633 | 0.264 | 0.144 | 0.573 | 0.98 | 0.586 | 0.0878 | GI50 [1]: 0.227 µM; GI50 [2]: 1.32 µM; TGI [2]: 1.38 µM; GI50 [3]: 0.173 µM; GI50 [5]: 0.125 µM; GI50 ([5]; read-out: GI50): 0.148 µM; GI50 [7]: 0.359 µM; TGI [7]: 0.339 µM; GI50 [9]: 0.282 µM; TGI [9]: 0.274 µM; GI50 [10]: 0.159 µM; GI50 ([10]; read-out: GI50): 0.174 µM; GI50 [11]: 0.233 µM; TGI [11]: 3.4 µM; GI50 [12]: 0.363 µM; TGI [12]: 0.63 µM; GI50 [13]: 0.255 µM; TGI [13]: 0.361 µM; TGI [14]: 0.201 µM; GI50 [14]: 0.249 µM
2 | C/C=C1\NC(=O)[C@H](Cc2ccccc2)NC(=O)[C@@H](C(C)C)NC(=O)[C@@H]([C@H](C)CC)NC(=O)[C@H](NC(=O)[C@H](NC(=O)[C@H](CCCN)NC(=O)[C@H]2CCCN2C(=O)[C@H](NC(=O)[C@@H](NC(=O)[C@@H](NC(=O)[C@H](NC(=O)CCCC(C)C)C(C)C)[C@@H](C)O)C(C)C)C(C)C)[C@H](C)CC)[C@@H](C)OC(=O)[C@H](C(C)C)NC1=O | 3.76 | 2.13 | 8.9 | 1.92 | – | – | 73.2 | 72.4 | 10.6 | 4.08 | 3.79 | 19.3 | 20.3 | 4.92 | 5.54 | 1.77 | 2.36 | 4.42 | 1.91 | 1.69 | TGI [1]: 4.48 µM; TGI [4]: 106 µM; GI50 [6]: 6.03 µM; TGI [6]: 7.37 µM
3 | C/C=C1\NC(=O)[C@H](Cc2ccccc2)NC(=O)[C@@H](C(C)C)NC(=O)[C@@H]([C@H](C)CC)NC(=O)[C@H](NC(=O)[C@H](NC(=O)[C@H](CCCN)NC(=O)[C@H]2CCCN2C(=O)[C@H](NC(=O)[C@@H](NC(=O)[C@@H]2CCCN2C(=O)[C@H](NC(=O)CCCC(C)C)C(C)C)C(C)C)C(C)C)[C@H](C)CC)[C@H](C)OC(=O)[C@H](C(C)C)NC1=O | – | 0.92 | 2.28 | 4.69 | 1.61 | 0.28 | 4.52 | 0.585 | 1.43 | 0.396 | 4.31 | – | – | 0.982 | 3.38 | 1.67 | 0.934 | 1.92 | 0.967 | 0.302 | GI50 [2]: 5.14 µM; TGI [2]: 4.52 µM; TGI [3]: 1.53 µM; GI50 [6]: 2.86 µM; TGI [6]: 2.33 µM; GI50 [7]: 4.63 µM; TGI [7]: 4.48 µM; GI50 [9]: 4.66 µM; TGI [9]: 4.05 µM; TGI [10]: 2.33 µM; GI50 ([10]; read-out: GI50): 2.44 µM; GI50 [12]: 1.48 µM; TGI [12]: 1.69 µM
4 | C/C=C1\NC(=O)[C@H](Cc2ccccc2)NC(=O)[C@@H](C(C)C)NC(=O)[C@@H]([C@H](C)CC)NC(=O)[C@H](NC(=O)[C@H](NC(=O)[C@H](CCCN)NC(=O)[C@H]2CCCN2C(=O)[C@H](NC(=O)[C@@H](NC(=O)[C@@H](NC(=O)[C@@H](CCCN)NC(=O)CCCC(C)C)[C@@H](C)O)C(C)C)C(C)C)[C@H](C)CC)[C@H](C)OC(=O)[C@H](C(C)C)NC1=O | 0.103 | 0.559 | 1.76 | 3.84 | 0.747 | 0.63 | 1.13 | 0.382 | 1.17 | 0.296 | 4.27 | 0.853 | 1.17 | 0.95 | 0.33 | 1.16 | 0.965 | 1.91 | 1.03 | 0.907 | GI50 [1]: 0.806 µM; GI50 [2]: 1.42 µM; TGI [2]: 1.24 µM; GI50 [3]: 0.888 µM; TGI [5]: 1.27 µM; GI50 ([5]; read-out: GI50): 1.16 µM; TGI [10]: 1.15 µM; GI50 ([10]; read-out: GI50): 1.14 µM; GI50 [11]: 1.1 µM; TGI [11]: 1.07 µM; GI50 [12]: 0.877 µM; TGI [12]: 1.12 µM; GI50 [13]: 1.37 µM; TGI [13]: 1.4 µM; TGI [14]: 1.77 µM; GI50 [14]: 1.72 µM
5 | C/C=C1\NC(=O)[C@H](Cc2ccccc2)NC(=O)[C@@H](C(C)C)NC(=O)[C@@H]([C@H](C)CC)NC(=O)[C@H](NC(=O)[C@H](NC(=O)[C@H](CCCNC(=O)C(F)(F)F)NC(=O)[C@H]2CCCN2C(=O)[C@H](NC(=O)[C@@H](NC(=O)[C@@H](NC(=O)[C@H](NC(=O)CC[C@@H](C)CC)C(C)C)[C@@H](C)OC(=O)C(F)(F)F)C(C)C)C(C)C)[C@H](C)CC)[C@H](C)OC(=O)[C@H](C(C)C)NC1=O | 0.77 | 2.48 | 1.57 | 1.18 | 1.23 | 0.397 | 0.373 | 0.281 | 0.931 | 1.13 | 0.381 | 1.14 | 1.72 | 1.33 | 0.294 | 1.14 | 0.679 | 1.71 | 0.543 | 0.313 | GI50 [1]: 0.911 µM; TGI [3]: 1.2 µM; TGI [5]: 1.17 µM; GI50 ([5]; read-out: GI50): 1.46 µM; GI50 [6]: 0.363 µM; TGI [6]: 0.396 µM; GI50 [7]: 0.329 µM; TGI [7]: 0.355 µM; GI50 [9]: 0.276 µM; TGI [9]: 0.284 µM; GI50 [11]: 0.849 µM; TGI [11]: 0.778 µM; GI50 [13]: 0.656 µM; TGI [13]: 0.597 µM; TGI [14]: 0.322 µM; GI50 [14]: 0.331 µM
